What was measured:
Type in all cases: functional
[1] = tested on: CCRF-CEM; assay: Growth inhibition of human CCRF-CEM cells after 48 hrs
In short: (§1)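 NCI ~60-line screen. Cells were grown in RPMI 1640 with 5% FBS and 2 mM L-glutamine and plated at 5000–40000 cells/well. After a 24 h preincubation, five drug concentrations from DMSO stocks were added for 48 h at 37 °C. Cells were TCA-fixed, stained with SRB and read at 515 nm. GI50 was taken from time-zero and control absorbances and reported as pGI50.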

[2] = tested on: HL-60; assay: Growth inhibition of human HL60 cells after 48 hrs; conditions: HL-60, 48 h; in short: as §1
[3] = tested on: K562; assay: Growth inhibition of human K562 cells after 48 hrs; conditions: K562, 48 h; in short: as §1
[4] = tested on: MOLT-4; assay: Growth inhibition of human MOLT4 cells after 48 hrs; conditions: MOLT-4, 48 h; in short: as §1
[5] = Growth inhibition of human HS578T cells after 48 hrs; conditions: Hs-578T; in short: as §1
[6] = tested on: MDA-MB-435; assay: Growth inhibition of human MDA-MB435 cells after 48 hrs; conditions: MDA-MB-435, 48 h; in short: as §1
[7] = tested on: BT-549; assay: Growth inhibition of human BT549 cells after 48 hrs; conditions: BT-549, 48 h; in short: as §1
[8] = tested on: T47D; assay: Growth inhibition of human T47D cells after 48 hrs
In short: (§2)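 NCI 60-line screen: cells in RPMI 1640 with 5% FBS and 2 mM L-glutamine, plated at 5000–40000 cells/well, grown 24 h (37 °C, 5% CO₂), then exposed to five 10-fold or ½-log dilutions (DMSO stock) for 48 h. Fixed with TCA (final 10% for adherent cells, 16% for suspension cells), then SRB stained with absorbance at 515 nm. GI50 from percentage growth relative to time-zero and control wells.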

[9] = tested on: RPMI-8226; assay: Growth inhibition of human RPMI8226 cells after 48 hrs; conditions: RPMI-8226, 48 h; in short: as §1
[10] = tested on: SR; assay: Growth inhibition of human SR cells after 48 hrs; in short: as §2
[11] = tested on: A549; assay: Growth inhibition of human A549 cells after 48 hrs; conditions: A549, 48 h; in short: as §1
[12] = tested on: EKVX; assay: Growth inhibition of human EKVX cells after 48 hrs; in short: as §1
[13] = tested on: HOP-62; assay: Growth inhibition of human HOP62 cells after 48 hrs; conditions: HOP-62, 48 h; in short: as §1
[14] = tested on: HOP-92; assay: Growth inhibition of human HOP92 cells after 48 hrs; conditions: HOP-92, 48 h; in short: as §1
[15] = tested on: NCI-H226; assay: Growth inhibition of human NCI-H226 cells after 48 hrs; conditions: NCI-H226, 48 h; in short: as §1
[16] = tested on: NCI-H23; assay: Growth inhibition of human NCI-H23 cells after 48 hrs; conditions: Homo sapiens, NCI-H23, 48 h; in short: as §1
[17] = tested on: NCI-H322M; assay: Growth inhibition of human NCI-H322M cells after 48 hrs; in short: as §1
[18] = tested on: NCI-H460; assay: Growth inhibition of human NCI-H460 cells after 48 hrs; conditions: NCI-H460, 48 h; in short: as §1
[19] = tested on: NCI-H522; assay: Growth inhibition of human NCI-H522 cells after 48 hrs; conditions: NCI-H522, 48 h; in short: as §1
[20] = tested on: COLO 205; assay: Growth inhibition of human COLO205 cells after 48 hrs; conditions: COLO 205, 48 h; in short: as §1
[21] = tested on: HCC 2998; assay: Growth inhibition of human HCC2998 cells after 48 hrs; conditions: HCC 2998, 48 h; in short: as §1
[22] = tested on: HCT-116; assay: Growth inhibition of human HCT116 cells after 48 hrs; conditions: HCT-116, 48 h; in short: as §1
[23] = tested on: HCT-15; assay: Growth inhibition of human HCT15 cells after 48 hrs; conditions: HCT-15, 48 h; in short: as §1
[24] = tested on: HT-29; assay: Growth inhibition of human HT29 cells after 48 hrs; conditions: HT-29, 48 h; in short: as §1
[25] = tested on: KM12; assay: Growth inhibition of human KM12 cells after 48 hrs; conditions: KM12, 48 h; in short: as §1
[26] = tested on: SW-620; assay: Growth inhibition of human SW620 cells after 48 hrs; conditions: SW-620, 48 h; in short: as §2
[27] = tested on: SF-268; assay: Growth inhibition of human SF268 cells after 48 hrs; conditions: SF-268, 48 h; in short: as §1
[28] = tested on: SF-295; assay: Growth inhibition of human SF295 cells after 48 hrs; conditions: SF-295, 48 h; in short: as §1
[29] = tested on: SF-539; assay: Growth inhibition of human SF539 cells after 48 hrs; conditions: SF-539, 48 h; in short: as §1
[30] = tested on: SNB-19; assay: Growth inhibition of human SNB19 cells after 48 hrs; conditions: SNB-19, 48 h; in short: as §2
[31] = tested on: SNB-75; assay: Growth inhibition of human SNB75 cells after 48 hrs; conditions: SNB-75, 48 h; in short: as §2
[32] = tested on: U-251; assay: Growth inhibition of human U251 cells after 48 hrs; conditions: U-251, 48 h; in short: as §2
[33] = tested on: LOX IMVI; assay: Growth inhibition of human LOXIMVI cells after 48 hrs; in short: as §1
[34] = tested on: Malme-3M; assay: Growth inhibition of human MALME3M cells after 48 hrs; in short: as §1
[35] = tested on: M14; assay: Growth inhibition of human M14 cells after 48 hrs; conditions: M14, 48 h; in short: as §1
[36] = tested on: SK-MEL-2; assay: Growth inhibition of human SK-MEL2 cells after 48 hrs; conditions: SK-MEL-2, 48 h; in short: as §1
[37] = tested on: SK-MEL-28; assay: Growth inhibition of human SK-MEL28 cells after 48 hrs; conditions: SK-MEL-28, 48 h; in short: as §1
[38] = tested on: SK-MEL-5; assay: Growth inhibition of human SK-MEL5 cells after 48 hrs; conditions: SK-MEL-5, 48 h; in short: as §1
[39] = tested on: UACC-257; assay: Growth inhibition of human UACC257 cells after 48 hrs; conditions: UACC-257, 48 h; in short: as §2
[40] = tested on: UACC-62; assay: Growth inhibition of human UACC62 cells after 48 hrs; conditions: UACC-62, 48 h; in short: as §2
[41] = tested on: IGROV-1; assay: Growth inhibition of human IGROV1 cells after 48 hrs; conditions: IGROV-1, 48 h; in short: as §1
[42] = tested on: OVCAR-3; assay: Growth inhibition of human OVCAR-3 cells after 48 hrs; conditions: OVCAR-3, 48 h; in short: as §1
[43] = tested on: OVCAR-4; assay: Growth inhibition of human OVCAR4 cells after 48 hrs; conditions: OVCAR-4, 48 h; in short: as §1
[44] = tested on: OVCAR-5; assay: Growth inhibition of human OVCAR5 cells after 48 hrs; conditions: OVCAR-5, 48 h; in short: as §1
[45] = tested on: OVCAR-8; assay: Growth inhibition of human OVCAR8 cells after 48 hrs; conditions: OVCAR-8, 48 h; in short: as §1
[46] = tested on: SK-OV-3; assay: Growth inhibition of human SKOV3 cells after 48 hrs; conditions: SK-OV-3, 48 h; in short: as §2
[47] = tested on: 786-0; assay: Growth inhibition of human 786-0 cells after 48 hrs; conditions: 786-0, 48 h; in short: as §1
[48] = tested on: A498; assay: Growth inhibition of human A498 cells after 48 hrs; conditions: A498, 48 h; in short: as §1
[49] = tested on: ACHN; assay: Growth inhibition of human ACHN cells after 48 hrs; in short: as §1
[50] = tested on: CAKI-1; assay: Growth inhibition of human CAKI1 cells after 48 hrs; conditions: CAKI-1, 48 h; in short: as §1
[51] = tested on: RXF 393; assay: Growth inhibition of human RXF393 cells after 48 hrs; conditions: RXF 393, 48 h; in short: as §1
[52] = tested on: SN12C; assay: Growth inhibition of human SN12C cells after 48 hrs; in short: as §2
[53] = tested on: TK-10; assay: Growth inhibition of human TK10 cells after 48 hrs; conditions: TK-10, 48 h; in short: as §2
[54] = tested on: UO-31; assay: Growth inhibition of human UO31 cells after 48 hrs; conditions: UO-31, 48 h; in short: as §2
[55] = tested on: PC-3; assay: Growth inhibition of human PC3 cells after 48 hrs; conditions: PC-3, 48 h; in short: as §1
[56] = tested on: DU-145; assay: Growth inhibition of human DU145 cells after 48 hrs; conditions: DU-145, 48 h; in short: as §1
[57] = tested on: MCF7; assay: Growth inhibition of human MCF7 cells after 48 hrs; conditions: MCF7, 48 h; in short: as §1
[58] = tested on: NCI/ADR-RES; assay: Growth inhibition of human NCI/ADR-RES cells after 48 hrs; in short: as §1
[59] = tested on: MDA-MB-231; assay: Growth inhibition of human MDA-MB-231 cells after 48 hrs; conditions: MDA-MB-231, 48 h; in short: as §1

GI50 [1]: > 100 µM
GI50 [2]: > 100 µM
GI50 [3]: > 100 µM
GI50 [4]: > 100 µM
GI50 [6]: > 100 µM
GI50 [7]: 72.4 µM
GI50 [8]: 56.2 µM
GI50 [9]: > 100 µM
GI50 [11]: > 100 µM
GI50 [15]: > 100 µM
GI50 [16]: > 100 µM
GI50 [17]: > 100 µM
GI50 [18]: > 100 µM
GI50 [19]: 69.2 µM
GI50 [20]: > 100 µM
GI50 [21]: > 100 µM
GI50 [22]: 91.2 µM
GI50 [23]: > 100 µM
GI50 [24]: > 100 µM
GI50 [26]: > 100 µM
GI50 [32]: > 100 µM
GI50 [36]: > 100 µM
GI50 [37]: > 100 µM
GI50 [38]: > 100 µM
GI50 [42]: > 100 µM
GI50 [43]: 38 µM
GI50 [44]: > 100 µM
GI50 [45]: > 100 µM
GI50 [46]: > 100 µM
GI50 [47]: > 100 µM
GI50 [49]: > 100 µM
GI50 [55]: > 100 µM
GI50 [56]: > 100 µM
GI50 [57]: 64.6 µM
GI50 [59]: 72.4 µM
SMILES: Cn1c2ccccc2c2c(=O)n(CCCC(=O)N(C(=O)NC3CCCCC3)C3CCCCC3)c3c(-c4ccccc4)nnn3c21
GI50 [5]: > 100 µM
GI50 [10]: > 100 µM
GI50 [12]: > 100 µM
GI50 [13]: > 100 µM
GI50 [14]: > 100 µM
GI50 [25]: > 100 µM
GI50 [27]: 97.7 µM
GI50 [28]: 79.4 µM
GI50 [29]: 38 µM
GI50 [30]: > 100 µM
GI50 [31]: 44.7 µM
GI50 [33]: > 100 µM
GI50 [34]: > 100 µM
GI50 [35]: > 100 µM
GI50 [39]: > 100 µM
GI50 [40]: > 100 µM
GI50 [41]: 15.5 µM
GI50 [48]: 66.1 µM
GI50 [50]: > 100 µM
GI50 [51]: 63.1 µM
GI50 [52]: > 100 µM
GI50 [53]: > 100 µM
GI50 [54]: > 100 µM
GI50 [58]: 95.5 µM

Source: ChEMBL document CHEMBL1142436, “Design and synthesis of 4-substituted indolo[3,2-e][1,2,3]triazolo[1,5-a]pyrimidine derivatives with antitumor activity” (2008)
